Compound activity from PubChem BioAssay.
KCNQ1 block = human KCNQ1 channel inhibition; P51787; CHO-K1 KCNQ1, FluxOR thallium flux fluorescence; hits give high values; B-score at 10 µM; 310,000 tested, 1.3% active;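 active = compounds whose thallium flux B-score, printed positive for inhibition, exceeds three library SD while starting fluorescence stays within three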;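 also: channel opened by potassium depolarization with thallium stimulus after 20 min compound exposure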
Target sequence (P51787 whole entry, looked up): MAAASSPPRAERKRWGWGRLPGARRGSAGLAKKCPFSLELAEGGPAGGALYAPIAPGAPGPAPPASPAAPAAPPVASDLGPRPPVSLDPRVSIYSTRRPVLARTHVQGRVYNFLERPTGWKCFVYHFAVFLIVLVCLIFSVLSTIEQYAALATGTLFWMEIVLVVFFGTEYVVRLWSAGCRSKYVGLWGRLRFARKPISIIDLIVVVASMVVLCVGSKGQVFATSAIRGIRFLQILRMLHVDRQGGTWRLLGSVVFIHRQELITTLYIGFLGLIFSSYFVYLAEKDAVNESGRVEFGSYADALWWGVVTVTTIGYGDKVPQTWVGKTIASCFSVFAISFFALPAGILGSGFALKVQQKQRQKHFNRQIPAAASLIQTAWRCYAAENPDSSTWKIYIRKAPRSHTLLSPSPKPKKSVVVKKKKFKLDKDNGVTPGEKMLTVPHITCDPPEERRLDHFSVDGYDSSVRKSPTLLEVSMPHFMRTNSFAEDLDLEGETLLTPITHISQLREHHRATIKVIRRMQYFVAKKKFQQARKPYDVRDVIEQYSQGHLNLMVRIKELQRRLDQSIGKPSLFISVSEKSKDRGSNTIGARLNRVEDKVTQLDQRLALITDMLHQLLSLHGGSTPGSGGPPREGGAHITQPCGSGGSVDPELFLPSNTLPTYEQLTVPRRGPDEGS
hERG rescue = compounds protecting human hERG from proarrhythmic drug block; Q12809; CHO-hERG, FluxOR thallium flux, dofetilide IC70 present; activation (rescue from dofetilide block), less the hit threshold, % at 10 µM; 310,000 tested, 0.51% active; AID 1511;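 active = activation above the mean of controls blocked by dofetilide plus 5 SD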;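 also: thallium influx through hERG after potassium depolarization seen as dye fluorescence rise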
Kir21 inh = blocks the mouse Kir2.1 inward-rectifier potassium channel. HEK293-Kir2.1, FluxOR thallium flux fluorescence; hits give low values. 310,000 tested, 0.85% active. P35561. B-score at 10 µM. AID 1672;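 active = fluorescence ratio B-score at or below minus 3 SD of library scores, with starting-brightness B-score within 2 SD, cut at about -4.2 in these data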;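 also: channel flux triggered by added potassium and thallium sulfate stimulus; B-score of peak minus minimum fluorescence over baseline after thallium stimulus; more negative B-score means stronger Kir2.1 block with less thallium influx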
KCNQ1 pot = potentiators or activators of human KCNQ1 potassium channel; P51787; AID 2648; CHO-K1 KCNQ1, thallium flux FluxOR fluorescence; hits give high values; 310,000 tested, 0.35% active; B-score at 10 µM;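 active = fluorescence ratio B-score, a plate-corrected score, at least three library SD, with initial intensity B-score within 5 SD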
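Material: CHO-K1 cells stably expressing KCNQ1. Medium: assay buffer for compound exposure, DMSO matched across wells. Reagent: K+/Tl+ depolarizing stimulus. Compound dosing: single-concentration screen. Times: 37 °C overnight plating, 90-min dark dye load, 20-min compound pretreatment. Technique: FluxOR Tl+ flux fluorescence.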
KCNK9 block = human KCNK9 channel inhibition | Q9NPC2 | HEK293 KCNK9, FluxOR thallium flux fluorescence; hits give low values | B-score at 10 µM | 310,000 tested, 1.2% active | AID 488922;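 active = ratio B-score over 3 SD below the library mean, with starting fluorescence within 5 SD of its mean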;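 also: negative B-score means less thallium flux so channel inhibition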
KCNK3 inh = human KCNK3 channel inhibition, primary screen; O14649; CHO-KCNK3 thallium flux, FluxOR fluorescence; hits give low values; AID 602410; 340,000 tested, 0.84% active; B-score at 10 µM;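 active = B-score under library mean minus 4 SD, starting fluorescence ratio at most library mean plus 5 SD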;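 also: more negative B-score means stronger inhibition of thallium flux through KCNK3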
* = called active by the depositor; i = inactive; · = no result shown. This is a sample that favours compounds with a hit; in the whole collection about 3.7% have one here.

SMILES	KCNQ1 block	hERG rescue	Kir21 inh	KCNQ1 pot	KCNK9 block	KCNK3 inh
CCOC(=O)Cc1csc(NC(=S)NC(=O)c2ccccc2Br)n1	i	14.7*	1.43	17*	i	i
COCCNC(=S)Nc1ccc(Cl)c(Cl)c1	6*	-10.8	0.26	i	i	i
CCOC(=O)[C@H]1[C@H]2COc3ccc(Cl)cc3[C@@H]2N2C(=O)CN(Cc3ccc(Cl)cc3)C(=O)[C@@]12C	·	·	·	·	·	i
NC(=O)c1ccccc1N/C=C/C(=O)c1ccccc1	i	-16.8	0.08	i	i	i
Cc1ccc(S(=O)(=O)N2CCN(c3ncnc4scc(-c5ccccc5)c34)CC2)cc1	·	·	·	·	·	i
Cc1csc2c(N3CCN(C(=O)NC(C)(C)C)CC3)ncnc12	i	-4.8	0.74	i	i	i
O=C(NCCOc1ccccc1Cl)c1ccc2c(c1)S(=O)(=O)c1cc(Cl)ccc1C2=O	·	·	·	·	·	i
Nc1ncnc2c1ncn2[C@@H]1O[C@H](CNC(=O)[C@@H]2CCN2)[C@@H](O)[C@H]1O	·	·	·	·	·	i
CN1CCN(Cc2ccc(-c3ccc(Cl)cc3)o2)CC1	i	-7.2	-4.66*	i	i	i
O=C(NC(=S)Nc1cccc(O)c1)C1CCCCC1	·	·	·	·	·	i
O=S(=O)(Nc1ccccc1N1CCCCC1)c1ccc(Cl)s1	i	-4.2	-0.34	i	-7.36*	i
Cc1ccc(NS(=O)(=O)c2cc([N+](=O)[O-])ccc2NNC(=S)Nc2cc(C)ccc2C)c(C)c1	6*	-11.8	0	i	i	i
O=C(c1ccc(OC2CCN(CCCc3ccccc3)CC2)cc1)N1CCCC1	i	-12.2	-5.9*	i	i	i
O=C(Oc1ccc(Br)cc1C(=S)N1CCOCC1)c1ccc(F)cc1	i	-6.7	-0.56	i	i	i
Clc1cccc(CN2CCC(Cc3ccccc3)CC2)c1	i	-14.1	-7.21*	i	i	i
COc1ccc(CCN2CCCC(CN(C)Cc3cc(OC)c(OC)c(OC)c3)C2)cc1 (stereo not drawn)	i	-9.1	1.17	i	i	i
COc1ccc(S(=O)(=O)N2CCCc3ccccc32)cc1OC	i	-10.0	-5.29*	i	i	i
Cc1ccc(C(=O)O/N=C(\N)c2ccc(Br)cc2)cc1C	i	6.4*	0.35	i	i	i
O=C(NCc1ccccn1)C(=O)NCC1OCCN1S(=O)(=O)c1ccc(F)cc1 (stereo not drawn)	i	-8.0	-1.16	i	i	i
COc1cccc2c1OC[C@@H](CO)[C@H]2N(C)C(=O)Nc1ccccc1	i	-7.4	0	i	i	i
CC(C)(C)c1ccc(C(=O)NNc2ncccc2-n2cccc2)cc1	7*	-6.3	0.72	i	i	i
Cc1cccc(-n2ccc(=O)c(C(=O)Nc3ccc(S(=O)(=O)Nc4onc(C)c4C)cc3)n2)c1	i	-12.6	0	i	i	i
CCCc1cc(C(=O)Nc2cccc3ccccc23)n(C)n1	i	-7.8	-1.22	i	i	i
OCCn1cnc2c(SCc3ccccc3)ncnc21	·	·	·	·	·	i
CCOC(=O)N1CCC(NC(=O)CSCc2nc(-c3ccccc3Cl)oc2C)CC1	i	-2.7	0.1	i	i	i
SMILES	KCNQ1 block	hERG rescue	Kir21 inh	KCNQ1 pot	KCNK9 block	KCNK3 inh
CCOC(=O)COc1ccccc1/C=N\NC(=O)c1cc2c(ccc3ccccc32)o1	10*	-18.3	2.12	i	-6.84*	i
CCCc1c(C)nc2c(OC)cccc2c1SCC(=O)O	i	4.7*	-2.99	i	i	i
Cc1c(C(=O)c2no[n+]([O-])c2C(=O)c2cnn(C)c2C)cnn1C	6*	-9.2	-0.01	i	i	i
CC(C)NC(=O)c1cccc2c1-c1ccccc1C2=O	i	-5.0	-1.43	i	i	i
CCCn1c(-c2ccc(OC)cc2)nc2ccccc21	i	-14.2	-4.49*	i	i	i
CCCCCCCNC(=O)C1(CC2CC(c3ccc(Cl)cc3)=NO2)CCN(C(=O)OC(C)(C)C)CC1 (stereo not drawn)	8*	-10.0	-0.09	i	i	i
O=C(O)c1ccc(N2CC3CC(C2)c2cccc(=O)n2C3)c(NC(=S)Nc2ccc(Br)cc2)c1 (stereo not drawn)	6*	-18.2	-0.79	i	i	i
CC(O)CNc1nc2sc3c(c2c(=O)n1Cc1ccco1)CCCCC3 (stereo not drawn)	i	-8.8	0.01	i	i	i
Cc1csc(NC(=O)C(C)Oc2ccc(Br)cc2)n1 (stereo not drawn)	i	-19.7	-4.96*	i	i	i
Cc1cc(C(=O)C(C(c2ccccc2)N2CCOCC2)N2CCOCC2)ccc1Cl (stereo not drawn)	·	·	·	·	·	i
CC(C)=CCc1c(O)cc2c(c1O)C(=O)CC(c1ccccc1)O2 (stereo not drawn)	i	-8.2	0.33	i	i	i
O=c1[nH]c(NC2CCCCC2)c([N+](=O)[O-])c(=O)[nH]1	i	-6.0	-0.58	i	i	i
COc1ccc(CCNC(=O)COC(=O)C23CC4CC(CC(C4)C2)C3)cc1	i	-11.8	-7.3*	i	i	i
O=C(COC(=O)C1C2CC3OC(=O)C1C3C2)Nc1ccc(Cl)cc1 (stereo not drawn)	i	12.2*	2.26	17*	i	i
CCOC(=O)N1CCC(NC(=O)CSCc2nc(-c3ccc(OCC)cc3)oc2C)CC1	i	-7.3	0.54	i	i	i
COc1ccc(-c2noc(CCC(=O)NCCCN3CCC(Cc4ccccc4)CC3)n2)cc1	i	-10.0	-4.62*	i	i	i
CCn1c(SCC(=O)OC)nc2sc3c(c2c1=O)CCC3	i	-2.7	-0.51	i	i	i
CCN(CC)C(=O)c1cc2sc3ccccc3c2s1	i	-8.8	-1.24	i	-7.53*	i
CC1=CC(C)(C)N(C(=O)CCl)c2cc(C)ccc21	i	-18.9	-2.72	i	i	i
CCOc1ccc(/C=N/NC(=O)c2ccc(Cn3cc([N+](=O)[O-])cn3)o2)cc1	i	-2.5	0.27	i	i	i
COc1ccc(NC(=O)CS(=O)(=O)c2ccccc2Cl)cc1	i	-8.6	0.56	i	i	i
CCCN(C(=O)Cn1nc(C)c([N+](=O)[O-])c1C)c1c(N)n(Cc2ccccc2)c(=O)[nH]c1=O	i	-13.3	-0.79	i	i	i
CN(C)c1ccc(CNCCC(Cc2ccccc2)c2ccco2)cc1 (stereo not drawn)	i	-19.6	-4.66*	i	i	i
